Experimental data as given in ChEMBL document CHEMBL1255494, “In vivo comparison of the pharmacodynamic targets for echinocandin drugs against Candida species” (Antimicrob Agents Chemother, 2010).
Converted amounts (≈) assume the structure as drawn.

Key:
Nakaseomyces glabratus [1] = assay: Antifungal activity against Candida glabrata infected in neutropenic ICR Swiss mouse assessed log reduction in bacterial count […]; format: functional
How it was run: (§1)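 Female ICR Swiss mice, neutropenic via cyclophosphamide s.c. (150 mg/kg day −4, 100 mg/kg day −1 and day +2), infected by tail-vein injection of clinical isolates 2 h before therapy. Intraperitoneal dosing every 24 h for 4 days, 4–6 dose levels from 0.078 to 160 mg/kg, 3 mice per regimen. Kidney CFU counted at 96 h. Sigmoid dose-effect fit gives static dose and 1 log kill dose relative to burden at start of therapy.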

Candida albicans [2] = assay: Antifungal activity against Candida albicans 580 after 24 hrs; format: functional; conditions: Candida albicans, 580, 24 h
How it was run: (§2)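 Broth microdilution per CLSI M27-A3 in RPMI 1640; inoculum 0.5 × 10³ to 2.5 × 10³ cells/ml, 35°C. […] Three separate occasions in duplicate, mean reported; C. krusei ATCC 6258 and C. parapsilosis ATCC 22019 as daily QC.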

Nakaseomyces glabratus [3] = assay: Antifungal activity against Candida glabrata infected in ICR Swiss mouse; format: functional; how it was run: as §1
Candida albicans [4] = assay: Antifungal activity against Candida albicans 98-234 after 24 hrs; format: functional; conditions: 98-234, 24 h
How it was run: (§3)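 MICs by CLSI M27-A3 broth dilution in RPMI 1640, inoculum 0.5 × 10³ to 2.5 × 10³ cells/ml, 35°C. Read visually at 24 h as the lowest concentration giving ≥50% growth reduction versus control. Run on three occasions in duplicate and reported as the mean. C. krusei ATCC 6258 and C. parapsilosis ATCC 22019 served as QC strains.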

[5] = Cmax in Candida albicans infected neutropenic ICR Swiss mouse at 5 mg/kg, ip; format: ADME, organism-based; design: dose 5 mg/kg, route intraperitoneal; conditions: ICR Swiss, in vivo
How it was run: (§4)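 Neutropenic female ICR Swiss mice (cyclophosphamide sc at 150 mg/kg on day −4, 100 mg/kg on day −1 and day +2) infected iv via tail vein with Candida; single ip doses of 5, 20 or 80 mg/kg. Serum drawn from 3 mice per time point at eight time points and assayed by microbiologic assay (C. albicans K1) or […]. Noncompartmental analysis; AUC by trapezoidal rule.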

Candida albicans [6] = assay: Antifungal activity against Candida albicans 98-210 after 24 hrs; format: functional; conditions: 98-210, 24 h; how it was run: as §2
Candida parapsilosis [7] = assay: Antifungal activity against Candida parapsilosis 20562.03 after 24 hrs; format: functional; conditions: Lodderomyces parapsilosis, 20562.03, 24 h; how it was run: as §3
Candida albicans [8] = assay: Antifungal activity against Candida albicans K1 after 24 hrs; format: functional; conditions: K1, 24 h; how it was run: as §2
Candida parapsilosis [9] = assay: Antifungal activity against Candida parapsilosis infected in ICR Swiss mouse; format: functional; how it was run: as §1
[10] = Cmax in Candida albicans infected neutropenic ICR Swiss mouse at 80 mg/kg, ip; format: ADME, organism-based; design: dose 80 mg/kg, route intraperitoneal; conditions: ICR Swiss, in vivo; how it was run: as §4
Candida parapsilosis [11] = assay: Antifungal activity against Candida parapsilosis 20489.085 after 24 hrs; format: functional; conditions: Lodderomyces parapsilosis, 20489.085, 24 h; how it was run: as §2
Candida parapsilosis [12] = assay: Antifungal activity against Candida parapsilosis 20435.057 after 24 hrs; format: functional; conditions: Lodderomyces parapsilosis, 20435.057, 24 h; how it was run: as §3
Nakaseomyces glabratus [13] = assay: Antifungal activity against Candida glabrata 5376 after 24 hrs; format: functional; conditions: Nakaseomyces glabratus, 5376, 24 h; how it was run: as §2
Candida parapsilosis [14] = assay: Fungistatic activity against Candida parapsilosis infected in neutropenic ICR Swiss mouse after 24 hrs; format: functional; how it was run: as §1
Candida parapsilosis [15] = assay: Antifungal activity against Candida parapsilosis 20511.092 after 24 hrs; format: functional; conditions: Lodderomyces parapsilosis, 20511.092, 24 h; how it was run: as §3
Candida albicans [16] = assay: Fungistatic activity against Candida albicans infected in neutropenic ICR Swiss mouse after 24 hrs; format: functional; how it was run: as §1
Candida orthopsilosis = assay: Antifungal activity against Candida orthopsilosis 20577.055 after 24 hrs; format: functional; conditions: Lodderomyces orthopsilosis, 20577.055, 24 h; how it was run: as §3
Nakaseomyces glabratus [17] = assay: Antifungal activity against Candida glabrata 34341 after 24 hrs; format: functional; conditions: Nakaseomyces glabratus, 34341, 24 h; how it was run: as §3
Candida parapsilosis [18] = assay: Antifungal activity against Candida parapsilosis infected in ICR Swiss mouse assessed log reduction in bacterial count […]; format: functional; how it was run: as §1
Candida parapsilosis [19] = assay: Antifungal activity against Candida parapsilosis 20477.048 after 24 hrs; format: functional; conditions: Lodderomyces parapsilosis, 20477.048, 24 h; how it was run: as §3
Nakaseomyces glabratus [20] = assay: Fungistatic activity against Candida glabrata infected in neutropenic ICR Swiss mouse after 24 hrs; format: functional; how it was run: as §1
Candida albicans [21] = assay: Antifungal activity against Candida albicans 570 after 24 hrs; format: functional; conditions: Candida albicans, 570, 24 h; how it was run: as §3
Candida parapsilosis [22] = assay: Antifungal activity against Candida parapsilosis 20477.078 after 24 hrs; format: functional; conditions: Lodderomyces parapsilosis, 20477.078, 24 h; how it was run: as §3
Candida albicans [23] = assay: Antifungal activity against Candida albicans infected in ICR Swiss mouse; format: functional; how it was run: as §1
[24] = AUC (0 to 24 hrs) in Candida albicans infected neutropenic ICR Swiss mouse at 5 mg/kg, ip; format: ADME, organism-based; design: time < 24 hr, dose 5 mg/kg, route intraperitoneal; conditions: plasma; how it was run: as §4
Candida parapsilosis [25] = assay: Antifungal activity against Candida parapsilosis 20557.012 after 24 hrs; format: functional; conditions: Lodderomyces parapsilosis, 20557.012, 24 h; how it was run: as §3
Candida metapsilosis = assay: Antifungal activity against Candida metapsilosis 20463.02 after 24 hrs; format: functional; conditions: Lodderomyces metapsilosis, 20463.02, 24 h; how it was run: as §3
[26] = Cmax in Candida albicans infected neutropenic ICR Swiss mouse at 20 mg/kg, ip; format: ADME, organism-based; design: dose 20 mg/kg, route intraperitoneal; conditions: ICR Swiss, in vivo; how it was run: as §4
Candida albicans [27] = assay: Antifungal activity against Candida albicans 98-17 after 24 hrs; format: functional; conditions: 98-17, 24 h; how it was run: as §3
Candida parapsilosis [28] = assay: Antifungal activity against Candida parapsilosis 20450.096 after 24 hrs; format: functional; conditions: Lodderomyces parapsilosis, 20450.096, 24 h; how it was run: as §3
Candida parapsilosis [29] = assay: Antifungal activity against Candida parapsilosis 20519.069 after 24 hrs; format: functional; conditions: Lodderomyces parapsilosis, 20519.069, 24 h; how it was run: as §3
Nakaseomyces glabratus [30] = assay: Antifungal activity against Candida glabrata 33609 after 24 hrs; format: functional; conditions: Nakaseomyces glabratus, 33609, 24 h; how it was run: as §2
Nakaseomyces glabratus [31] = assay: Antifungal activity against Candida glabrata 32930 after 24 hrs; format: functional; conditions: Nakaseomyces glabratus, 32930, 24 h; how it was run: as §2
Candida parapsilosis [32] = assay: Antifungal activity against Candida parapsilosis 20385.079 after 24 hrs; format: functional; conditions: Lodderomyces parapsilosis, 20385.079, 24 h; how it was run: as §3
Candida parapsilosis [33] = assay: Antifungal activity against Candida parapsilosis 20553.009 after 24 hrs; format: functional; conditions: Lodderomyces parapsilosis, 20553.009, 24 h; how it was run: as §3
[34] = AUC (0 to 24 hrs) in Candida albicans infected neutropenic ICR Swiss mouse at 20 mg/kg, ip; format: ADME, organism-based; design: time < 24 hr, dose 20 mg/kg, route intraperitoneal; conditions: plasma; how it was run: as §4
Nakaseomyces glabratus [35] = assay: Antifungal activity against Candida glabrata 5592 after 24 hrs; format: functional; conditions: Nakaseomyces glabratus, 5592, 24 h; how it was run: as §2
Nakaseomyces glabratus [36] = assay: Antifungal activity against Candida glabrata 513 after 24 hrs; format: functional; conditions: Nakaseomyces glabratus, 513, 24 h; how it was run: as §2
Candida albicans [37] = assay: Antifungal activity against Candida albicans infected in ICR Swiss mouse assessed as log reduction in bacterial count […]; format: functional; how it was run: as §1
Nakaseomyces glabratus [38] = assay: Antifungal activity against Candida glabrata 35315 after 24 hrs; format: functional; conditions: Nakaseomyces glabratus, 35315, 24 h; how it was run: as §3
Nakaseomyces glabratus [39] = assay: Antifungal activity against Candida glabrata 33616 after 24 hrs; format: functional; conditions: Nakaseomyces glabratus, 33616, 24 h; how it was run: as §3
Candida parapsilosis [40] = assay: Antifungal activity against Candida parapsilosis 20423.072 after 24 hrs; format: functional; conditions: Lodderomyces parapsilosis, 20423.072, 24 h; how it was run: as §3
Candida parapsilosis [41] = assay: Antifungal activity against Candida parapsilosis 20423.078 after 24 hrs; format: functional; conditions: Lodderomyces parapsilosis, 20423.078, 24 h; how it was run: as §3
Mus musculus = assay: Protein binding in Candida albicans infected neutropenic ICR Swiss mouse at 80 mg/kg, ip; format: ADME, organism-based; design: dose 80 mg/kg, route intraperitoneal; conditions: in vivo
[42] = AUC (0 to 24 hrs) in Candida albicans infected neutropenic ICR Swiss mouse at 80 mg/kg, ip; format: ADME, organism-based; design: time < 24 hr, dose 80 mg/kg, route intraperitoneal; conditions: plasma; how it was run: as §4

CC[C@H](C)C[C@H](C)CCCCCCCCC(=O)N[C@H]1C[C@@H](O)[C@@H](NCCN)NC(=O)[C@@H]2[C@@H](O)CCN2C(=O)[C@H]([C@H](O)CCN)NC(=O)[C@H]([C@H](O)[C@@H](O)c2ccc(O)cc2)NC(=O)[C@@H]2C[C@@H](O)CN2C(=O)[C@H]([C@@H](C)O)NC1=O [CASPOFUNGIN]
Activity (Nakaseomyces glabratus [1]): 1.16 mg/kg | MIC (Candida albicans [2]): 0.03 µg/mL (≈ 0.0274 µM) | Emax (Nakaseomyces glabratus [3]): 7 log10 CFU/kidneys | ED50 (Nakaseomyces glabratus [3]; Nakaseomyces glabratus): 6.9 mg/kg | MIC (Candida albicans [4]): 0.03 µg/mL (≈ 0.0274 µM) | Cmax [5]: 18000 ng/mL | MIC (Candida albicans [6]): 0.02 µg/mL (≈ 0.0183 µM) | MIC (Candida parapsilosis [7]): 0.25 µg/mL (≈ 0.229 µM) | MIC (Candida albicans [8]): 0.03 µg/mL (≈ 0.0274 µM) | Emax (Candida parapsilosis [9]): 5.5 log10 CFU/kidneys | ED50 (Candida parapsilosis [9]; Lodderomyces parapsilosis): 10.4 mg/kg | Cmax [10]: 58000 ng/mL | MIC (Candida parapsilosis [11]): 0.25 µg/mL (≈ 0.229 µM) | MIC (Candida parapsilosis [12]): 0.06 µg/mL (≈ 0.0549 µM) | MIC (Nakaseomyces glabratus [13]): 0.03 µg/mL (≈ 0.0274 µM) | Activity (Candida parapsilosis [14]): 3.56 mg/kg | MIC (Candida parapsilosis [15]): 0.06 µg/mL (≈ 0.0549 µM) | Activity (Candida albicans [16]): 0.72 mg/kg | MIC (Candida orthopsilosis): 0.06 µg/mL (≈ 0.0549 µM) | MIC (Nakaseomyces glabratus [17]): 0.25 µg/mL (≈ 0.229 µM) | Activity (Candida parapsilosis [18]): 9.84 mg/kg | MIC (Candida parapsilosis [19]): 4 µg/mL (≈ 3.66 µM) | Activity (Nakaseomyces glabratus [20]): 0.33 mg/kg | MIC (Candida albicans [21]): 0.12 µg/mL (≈ 0.11 µM) | MIC (Candida parapsilosis [22]): 0.5 µg/mL (≈ 0.457 µM) | Emax (Candida albicans [23]): 4.1 log10 CFU/kidneys | ED50 (Candida albicans [23]; Candida albicans): 8 mg/kg | AUC(0-t) at 24 h [24]: 164 µg·h/mL | MIC (Candida parapsilosis [25]): 0.12 µg/mL (≈ 0.11 µM) | MIC (Candida metapsilosis): 0.06 µg/mL (≈ 0.0549 µM) | Cmax [26]: 26000 ng/mL | MIC (Candida albicans [27]): 0.12 µg/mL (≈ 0.11 µM) | MIC (Candida parapsilosis [28]): 0.5 µg/mL (≈ 0.457 µM) | MIC (Candida parapsilosis [29]): 1 µg/mL (≈ 0.915 µM) | MIC (Nakaseomyces glabratus [30]): 0.03 µg/mL (≈ 0.0274 µM) | MIC (Nakaseomyces glabratus [31]): 0.03 µg/mL (≈ 0.0274 µM) | MIC (Candida parapsilosis [32]): 0.5 µg/mL (≈ 0.457 µM) | MIC (Candida parapsilosis [33]): 1 µg/mL (≈ 0.915 µM) | AUC(0-t) at 24 h [34]: 345 µg·h/mL | MIC (Nakaseomyces glabratus [35]): 0.03 µg/mL (≈ 0.0274 µM) | MIC (Nakaseomyces glabratus [36]): 0.03 µg/mL (≈ 0.0274 µM) | Activity (Candida albicans [37]): 2.91 mg/kg | MIC (Nakaseomyces glabratus [38]): 0.12 µg/mL (≈ 0.11 µM) | MIC (Nakaseomyces glabratus [39]): 0.25 µg/mL (≈ 0.229 µM) | MIC (Candida parapsilosis [40]): 0.12 µg/mL (≈ 0.11 µM) | MIC (Candida parapsilosis [41]): 0.25 µg/mL (≈ 0.229 µM) | Activity (Mus musculus): 97% | AUC(0-t) at 24 h [42]: 667 µg·h/mL
